Measurements from ChEMBL document CHEMBL4270612, “Discovery of dual GyrB/ParE inhibitors active against Gram-negative bacteria” (Eur J Med Chem, 2018).
Converted amounts (≈) assume the structure as drawn.

How the values were obtained:
[1] = tested on: Pseudomonas aeruginosa; test: Antibacterial activity against Pseudomonas aeruginosa PAO1 after 24 hrs by broth microdilution method; type: functional; details: PAO1, 24 h
How it was run: (§1)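 Broth microdilution per CLSI. Bacterial suspension adjusted to 1×10^6 CFU/mL in cation-adjusted Mueller–Hinton broth and mixed 1:1 with 2-fold serial compound dilutions. Final DMSO 2.5% v/v. Plates incubated at 35 °C with shaking at 140 rpm for 24 h.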

[2] = tested on: Escherichia coli; test: Antibacterial activity against Escherichia coli after 24 hrs by broth microdilution method; type: functional; how it was run: as §1
[3] = tested on: Escherichia coli; test: Antibacterial activity against tolC deficient Escherichia coli after 24 hrs by broth microdilution method; type: functional
How it was run: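 Broth microdilution per CLSI guidelines. Inoculum adjusted to 1×10^6 CFU/mL in cation-adjusted Mueller–Hinton broth, added 1:1 to 2-fold serial compound dilutions; final DMSO 2.5% v/v. Plates incubated 35 °C, 140 rpm, 24 h.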

[4] = tested on: Acinetobacter baumannii; test: (§2) Antibacterial activity against Acinetobacter baumannii ARC3495 after 24 hrs by broth microdilution method; type: functional; details: ARC3495, 24 h; how it was run: as §1
[5] = tested on: Haemophilus influenzae; test: Antibacterial activity against Haemophilus influenzae ATCC 49247 after 24 hrs by broth microdilution method; type: functional; details: ATCC 49247, 24 h; how it was run: as §1
[6] = tested on: Enterobacter cloacae; test: Antibacterial activity against Enterobacter cloacae ARC3528 after 24 hrs by broth microdilution method; type: functional; details: ARC3528, 24 h; how it was run: as §1
[7] = tested on: Staphylococcus aureus; test: Antibacterial activity against Staphylococcus aureus ATCC 29213 after 24 hrs by broth microdilution method; type: functional; details: ATCC 29213, 24 h; how it was run: as §1
[8] = tested on: Staphylococcus aureus; test: Antibacterial activity against Staphylococcus aureus ATCC 29213 after 24 hrs in presence of 2% human albumin by broth microdilution method; type: functional; details: ATCC 29213, 24 h
[9] = tested on: Staphylococcus aureus; test: Antibacterial activity against methicillin-resistant Staphylococcus aureus FQ-R after 24 hrs by broth microdilution method; type: functional
How it was run: (§3)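 Broth microdilution per CLSI. Bacterial suspensions adjusted to 1×10^6 CFU/mL in cation-adjusted Mueller–Hinton broth, mixed 1:1 with 2-fold serial compound dilutions (final DMSO 2.5% v/v). Incubation 35 °C, 140 rpm, 24 h.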

[10] = tested on: Staphylococcus aureus; test: Antibacterial activity against methicillin-resistant Staphylococcus aureus USA100 after 24 hrs by broth microdilution method; type: functional; details: USA100, 24 h; how it was run: as §3
[11] = tested on: Streptococcus pyogenes; test: Antibacterial activity against Streptococcus pyogenes ARC838 after 24 hrs by broth microdilution method; type: functional; details: ARC838, 24 h
How it was run: (§4)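 Broth microdilution per CLSI. Bacterial suspension adjusted to 1×10^6 CFU/mL in cation-adjusted Mueller–Hinton broth and mixed 1:1 with 2-fold serial compound dilutions. Plates incubated at 35 °C with shaking at 140 rpm for 24 h.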

[12] = tested on: Streptococcus pneumoniae; test: Antibacterial activity against Streptococcus pneumoniae ATCC 49619 after 24 hrs by broth microdilution method; type: functional; details: ATCC 49619, 24 h; how it was run: as §1
[13] = tested on: Enterococcus faecalis; test: Antibacterial activity against Enterococcus faecalis ATCC 29212 after 24 hrs by broth microdilution method; type: functional; details: ATCC 29212, 24 h; how it was run: as §1
[14] = tested on: Candida albicans; test: Antifungal activity against Candida albicans ATCC 90028 after 24 hrs by broth microdilution method; type: functional; details: ATCC 90028, 24 h
[15] = tested on: Pseudomonas aeruginosa; test: Antibacterial activity against Pseudomonas aeruginosa ARC003 after 24 hrs by broth microdilution method; type: functional; details: ARC003, 24 h; how it was run: as §1
[16] = tested on: Pseudomonas aeruginosa; test: Antibacterial activity against Pseudomonas aeruginosa ARC3505 after 24 hrs by broth microdilution method; type: functional; details: ARC3505, 24 h; how it was run: as §1
[17] = tested on: Pseudomonas aeruginosa; test: Antibacterial activity against Pseudomonas aeruginosa ARC3506 after 24 hrs by broth microdilution method; type: functional; details: ARC3506, 24 h; how it was run: as §1
[18] = tested on: Pseudomonas aeruginosa; test: Antibacterial activity against Pseudomonas aeruginosa ARC3511 after 24 hrs by broth microdilution method; type: functional; details: ARC3511, 24 h; how it was run: as §4
[19] = tested on: Pseudomonas aeruginosa; test: Antibacterial activity against Pseudomonas aeruginosa ARC3514 after 24 hrs by broth microdilution method; type: functional; details: ARC3514, 24 h; how it was run: as §4
[20] = tested on: Pseudomonas aeruginosa; test: Antibacterial activity against Pseudomonas aeruginosa ARC3606 after 24 hrs by broth microdilution method; type: functional; details: ARC3606, 24 h; how it was run: as §1
[21] = tested on: Pseudomonas aeruginosa; test: Antibacterial activity against Pseudomonas aeruginosa ARC3607 after 24 hrs by broth microdilution method; type: functional; details: ARC3607, 24 h; how it was run: as §1
[22] = tested on: Pseudomonas aeruginosa; test: Antibacterial activity against Pseudomonas aeruginosa ARC3611 after 24 hrs by broth microdilution method; type: functional; details: ARC3611, 24 h; how it was run: as §1
[23] = tested on: Pseudomonas aeruginosa; test: Antibacterial activity against Pseudomonas aeruginosa ARC3612 after 24 hrs by broth microdilution method; type: functional; details: ARC3612, 24 h; how it was run: as §1
[24] = tested on: Pseudomonas aeruginosa; test: Antibacterial activity against Pseudomonas aeruginosa ARC3727 after 24 hrs by broth microdilution method; type: functional; details: ARC3727, 24 h; how it was run: as §4
[25] = tested on: Pseudomonas aeruginosa; test: Antibacterial activity against Pseudomonas aeruginosa ARC3756 after 24 hrs by broth microdilution method; type: functional; details: ARC3756, 24 h; how it was run: as §4
[26] = tested on: Pseudomonas aeruginosa; test: Antibacterial activity against Pseudomonas aeruginosa ARC3916 after 24 hrs by broth microdilution method; type: functional; details: ARC3916, 24 h; how it was run: as §1
[27] = tested on: Pseudomonas aeruginosa; test: Antibacterial activity against Pseudomonas aeruginosa ARC3925 after 24 hrs by broth microdilution method; type: functional; details: ARC3925, 24 h; how it was run: as §4
[28] = tested on: Pseudomonas aeruginosa; test: Antibacterial activity against Pseudomonas aeruginosa ARC4068 after 24 hrs by broth microdilution method; type: functional; details: ARC4068, 24 h; how it was run: as §4
[29] = tested on: Acinetobacter baumannii; test: Antibacterial activity against Acinetobacter baumannii ARC2675 after 24 hrs by broth microdilution method; type: functional; details: ARC2675, 24 h; how it was run: as §4
[30] = tested on: Acinetobacter baumannii; test: Antibacterial activity against Acinetobacter baumannii ARC2728 after 24 hrs by broth microdilution method; type: functional; details: ARC2728, 24 h; how it was run: as §1
[31] = tested on: Acinetobacter baumannii; test: Antibacterial activity against Acinetobacter baumannii ARC2779 after 24 hrs by broth microdilution method; type: functional; details: ARC2779, 24 h; how it was run: as §1
[32] = tested on: Acinetobacter baumannii; test: Antibacterial activity against Acinetobacter baumannii ARC2780 after 24 hrs by broth microdilution method; type: functional; details: ARC2780, 24 h; how it was run: as §4
[33] = tested on: Acinetobacter baumannii; test: Antibacterial activity against Acinetobacter baumannii ARC3485 after 24 hrs by broth microdilution method; type: functional; details: ARC3485, 24 h; how it was run: as §1
[34] = tested on: Acinetobacter baumannii; test: Antibacterial activity against Acinetobacter baumannii ARC3486 after 24 hrs by broth microdilution method; type: functional; details: ARC3486, 24 h; how it was run: as §1
[35] = tested on: Acinetobacter baumannii; test: Antibacterial activity against Acinetobacter baumannii ARC3489 after 24 hrs by broth microdilution method; type: functional; details: ARC3489, 24 h; how it was run: as §1
[36] = tested on: Acinetobacter baumannii; test: Antibacterial activity against Acinetobacter baumannii ARC3493 after 24 hrs by broth microdilution method; type: functional; details: ARC3493, 24 h; how it was run: as §1
[37] = tested on: Acinetobacter baumannii; test: as §2; type: functional; details: ARC3495, 24 h; how it was run: as §1; remark: listed apart in the source
[38] = tested on: Acinetobacter baumannii; test: Antibacterial activity against Acinetobacter baumannii ARC3513 after 24 hrs by broth microdilution method; type: functional; details: ARC3513, 24 h; how it was run: as §1
[39] = tested on: Acinetobacter baumannii; test: Antibacterial activity against Acinetobacter baumannii ARC3515 after 24 hrs by broth microdilution method; type: functional; details: ARC3515, 24 h; how it was run: as §1
[40] = tested on: Acinetobacter baumannii; test: Antibacterial activity against Acinetobacter baumannii ARC3657 after 24 hrs by broth microdilution method; type: functional; details: ARC3657, 24 h; how it was run: as §1
[41] = tested on: Acinetobacter baumannii; test: Antibacterial activity against Acinetobacter baumannii ARC3659 after 24 hrs by broth microdilution method; type: functional; details: ARC3659, 24 h; how it was run: as §1
[42] = tested on: Acinetobacter baumannii; test: Antibacterial activity against Acinetobacter baumannii ARC3882 after 24 hrs by broth microdilution method; type: functional; details: ARC3882, 24 h; how it was run: as §1
[43] = Protein binding in human plasma; type: ADME, cell-free; details: read-out: PPB (converted)
[44] = Growth inhibition of human A549 cells; type: cell-based

## CCNC(=O)Nc1cc(-c2nc(C(F)(F)F)cs2)c(-c2cc3ncccc3nc2N2C3CCC2CN(C)C3)cn1
[1]
  MIC: 9.09 µg/mL (≈ 16 µM)
[2]
  MIC: 2.27 µg/mL (≈ 3.99 µM)
[3]
  MIC: 0.14 µg/mL (≈ 0.246 µM)
[4]
  MIC: 2 µg/mL (≈ 3.52 µM)
[5]
  MIC: 0.25 µg/mL (≈ 0.44 µM)
[6]
  MIC: > 64 µg/mL
[7]
  MIC: < 0.06 µg/mL
[8]
  MIC: < 0.06 µg/mL
[9]
  MIC: < 0.06 µg/mL
[10]
  MIC: < 0.06 µg/mL
[11]
  MIC: < 0.06 µg/mL
[12]
  MIC: < 0.06 µg/mL
[13]
  MIC: < 0.06 µg/mL
[14]
  MIC: > 64 µg/mL
[15]
  MIC: 4 µg/mL (≈ 7.03 µM)
[16]
  MIC: 32 µg/mL (≈ 56.3 µM)
[17]
  MIC: 16 µg/mL (≈ 28.1 µM)
[18]
  MIC: 8 µg/mL (≈ 14.1 µM)
[19]
  MIC: 8 µg/mL (≈ 14.1 µM)
[20]
  MIC: 32 µg/mL (≈ 56.3 µM)
[21]
  MIC: 64 µg/mL (≈ 113 µM)
[22]
  MIC: 8 µg/mL (≈ 14.1 µM)
[23]
  MIC: 32 µg/mL (≈ 56.3 µM)
[24]
  MIC: 32 µg/mL (≈ 56.3 µM)
[25]
  MIC: 16 µg/mL (≈ 28.1 µM)
[26]
  MIC: 16 µg/mL (≈ 28.1 µM)
[27]
  MIC: 16 µg/mL (≈ 28.1 µM)
[28]
  MIC: 16 µg/mL (≈ 28.1 µM)
[29]
  MIC: 4 µg/mL (≈ 7.03 µM)
[30]
  MIC: 1 µg/mL (≈ 1.76 µM)
[31]
  MIC: 2 µg/mL (≈ 3.52 µM)
[32]
  MIC: 0.5 µg/mL (≈ 0.879 µM)
[33]
  MIC: 2 µg/mL (≈ 3.52 µM)
[34]
  MIC: 2 µg/mL (≈ 3.52 µM)
[35]
  MIC: 2 µg/mL (≈ 3.52 µM)
[36]
  MIC: 2 µg/mL (≈ 3.52 µM)
[37]
  MIC: 2 µg/mL (≈ 3.52 µM)
[38]
  MIC: 8 µg/mL (≈ 14.1 µM)
[39]
  MIC: 4 µg/mL (≈ 7.03 µM)
[40]
  MIC: 4 µg/mL (≈ 7.03 µM)
[41]
  MIC: 2 µg/mL (≈ 3.52 µM)
[42]
  MIC: 2 µg/mL (≈ 3.52 µM)
[43]
  fraction unbound: 0.03
[44]
  GI50: > 25 µM
